Experimental data taken from article PMC11421684 (Food and chemical toxicology : an international journal …, 2014).
Like-named read-outs stand apart in the source and are kept apart here.

How the values were obtained:
[1] = Weight gains, feed and water consumption of gavaged rats; assay type: in vivo, rat
In short: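 Rats were housed singly at 18–26 °C, 40–70% RH and 12 h light/dark, with feed and water ad libitum. They were gavaged for 10 days from GD10 with vehicle (1% CMC-Na) or 1000 mg/kg BW/day test compound. Fluid intake was measured every 3 days and feed every 7 days. For dams, adjusted gain = GD20 body weight minus gravid uterus weight and GD10 weight.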

[2] = Body weight and organ weights standardized to body weight; assay type: in vivo, rat; conditions: 1000 mg/kg BW/day; for Paired kidney weight standardized to body weight (% ± SEM): group mean
[3] = system: pregnant rats; assay: Reproductive indices at necropsy; assay type: in vivo, rat; conditions: dams
In short: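 Time-pregnant rats were gavaged daily for 10 days from GD10 with 1% CMC-Na or 1000 mg/kg BW/day test compound. At necropsy the gravid uterus was removed whole and weighed, and corpora lutea, implants, and early and late deaths were recorded. Groups were compared against both control and the other triazine group.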

[4] = system: fetuses; assay: Fetal data; assay type: in vivo, rat; conditions: dams, 1000 mg/kg BW/day, GD20
In short: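 Dams were dosed by gavage (1000 mg/kg BW/day or 1% CMC-Na vehicle) for 10 days from GD10. At GD20 necropsy, the gravid uterus was removed whole and weighed. Each viable fetus was recorded for uterine position, sex, weight, crown-rump length and external abnormalities. Runts were defined as below 70% of the control litter average weight by gender.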

[5] = system: kidney; assay: Kidney wet-mount analysis for renal crystals; assay type: in vivo, rat
In short: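 After 10 days of gavage at 1000 mg/kg BW/day, a thin fresh renal slice spanning cortex and medulla was weighed. It was compressed between two slides with a coverslip and examined fresh by light microscopy. Crystals were ranked on a subjective 0–5 scale; some views used polarised light.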

[6] = Serum chemistry, renal function; assay type: in vivo, rat; conditions: for Blood urea nitrogen (mean ± SEM) / Creatinine (mean ± SEM) / Uric acid (mean ± SEM): serum
In short: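 Serum was taken from pregnant and non-pregnant rats after 10 days of gavage with vehicle or 1000 mg/kg BW/day test compound. Samples were brought to room temperature. BUN, creatinine and uric acid were measured on a benchtop veterinary chemistry analyser. Results were compared with control and the other treated group.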

[7] = Serum triazine analysis by LC-MS/MS; assay type: in vivo; conditions: pregnant female rats, individual rat; label = dose group; LOD 0.4 μg/mL
In short: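 Serum was collected from each rat after 10 daily gavages of 1000 mg/kg BW/day test compound or vehicle. Melamine and cyanuric acid were quantified by a previously published LC-MS/MS method, validated with pre-spiked serum samples at several fortification levels. Natural-log serum concentrations were compared between pregnant and non-pregnant rats by two-sided t-test (p ≤ 0.05).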

[8] = Amniotic fluid triazine analysis by LC-MS/MS; assay type: in vivo, rat; conditions: pregnant female rats, pooled by dam; label = dose group; LOD 0.4 μg/mL
In short: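 Amniotic fluid came from GD20 dams gavaged for 10 days with vehicle or 1000 mg/kg BW/day test compound. Melamine and cyanuric acid were measured by a previously published LC-MS/MS method, validated with pre-spiked amniotic fluid. Serum-to-amniotic fluid Pearson correlations were run only on rats with both samples (p ≤ 0.05).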

[9] = Formalin, ethanol and freezing effects on renal crystals; set-up: species or system rat
In short: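 Fresh kidney wet-mounts with crystal rank 4–5 were flooded with 10% neutral buffered formalin and photographed repeatedly. Times were 0, 1, 2, 3 and 24 h for melamine-exposed kidney and 0, 10, 20, 30 min and 1 h for cyanuric acid-exposed kidney. Sections in 100% ethanol were checked daily for up to 6 days. Frozen tissue, either freeze–thawed or held at −70 °C, was cut into 6 μm cryosections, unstained or unfixed H&E.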

[10] = system: kidney and bladder; assay: Histopathology of kidney and bladder; assay type: in vivo, rat
[11] = system: rats; assay: Clinical observations and survival; assay type: in vivo, rat; conditions: 1000 mg/kg BW/day
In short: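 Female rats, time-pregnant or non-pregnant, were weight-stratified and randomised from GD10. They were gavaged each morning for 10 days with 1% CMC-Na vehicle or 1000 mg/kg BW/day test compound at 1 mL/100 g (n = 11/group; pregnant high-triazine group n = 13). Observations were made at least twice on day 1, then at least daily, covering skin, fur, eyes, mucosa, autonomic/CNS signs and behaviour. Animals removed early were counted as deaths.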

[12] = oral, female rats; ref Jacob et al., 2012; cited from earlier work
[13] = system: ABCB1; conditions: MDCK cells; ref Partanen et al. (2012); cited from earlier work
[14] = system: ABCC2; conditions: MDCK cells; ref Partanen et al. (2012); cited from earlier work
[15] = system: ABCG2; conditions: MDCK cells; ref Partanen et al. (2012); cited from earlier work
[16] = pregnant rats, ref Jingbin et al. (2010), cited from earlier work
[17] = system: pregnant rats; conditions: F344 rats, MEL in feed; ref Melnick et al. (1984); cited from earlier work
[18] = not pregnant rats, 1000 mg/kg BW/day
[19] = pregnant rats, 1000 mg/kg BW/day
[20] = 1000 mg/kg BW/day, necropsy GD20
[21] = kidney, H&E, pregnant and non-pregnant

Nc1nc(N)nc(N)n1 [MEL, melamine]
Total feed consumption (g ± SEM) [1, 18]: 112.3 ± 9.2^^ g | Total water consumption (g ± SEM) [1, 18]: 295.1 ± 21.9 g | Total bw gain (g ± SEM) ([1]; not pregnant rats, 1000 mg/kg BW/day gavage 10 days, brackets indicate negative): (9.1) ± 6.5^^ g | Total feed consumption (g ± SEM) [1, 19]: 122.2 ± 11.0^^ g | Total water consumption (g ± SEM) [1, 19]: 391.8 ± 43.6 g | Total bw gain (g ± SEM) ([1]; pregnant rats, 1000 mg/kg BW/day gavage GD10-20): 5.7 ± 14.9^^ g | Adjusted weight gain (g ± SEM) ([1]; pregnant rats, GD20 body weight minus gravid uterus weight and GD10 weight, brackets indicate negative, 1000 mg/kg BW/day): (32.0) ± 14.6^^ g | GD20 Body weight (g ± SEM) ([2]; not pregnant rats): 211.3 ± 6.3 g | Heart weight standardized to body weight (% ± SEM) ([2]; not pregnant rats): 0.43 ± 0.02 % | Left kidney weight standardized to body weight (% ± SEM) ([2]; not pregnant rats): 0.65 ± 0.06% | Liver weight standardized to body weight (% ± SEM) ([2]; not pregnant rats): 3.70 ± 0.14% | Right kidney weight standardized to body weight (% ± SEM) ([2]; not pregnant rats): 0.68 ± 0.08^^ % | Spleen weight standardized to body weight (% ± SEM) ([2]; not pregnant rats): 0.26 ± 0.02% | Paired kidney weight standardized to body weight (% ± SEM) ([2]; not pregnant rats): 1.33 ± 0.13^^ % | GD20 Body weight (g ± SEM) ([2]; pregnant rats): 247.6 ± 11.5 g | Heart weight standardized to body weight (% ± SEM) ([2]; pregnant rats): 0.37 ± 0.03^^ % | Left kidney weight standardized to body weight (% ± SEM) ([2]; pregnant rats): 0.52 ± 0.05% | Liver weight standardized to body weight (% ± SEM) ([2]; pregnant rats): 3.64 ± 0.08% | Right kidney weight standardized to body weight (% ± SEM) ([2]; pregnant rats): 0.56 ± 0.05^^ % | Spleen weight standardized to body weight (% ± SEM) ([2]; pregnant rats): 0.16 ± 0.03% | Paired kidney weight standardized to body weight (% ± SEM) ([2]; pregnant rats): 1.09 ± 0.10^^ % | No. corpea lutea (mean ± SEM) ([3]; 1000 mg/kg BW/day gavage GD10-20, necropsy GD20): 15.1 ± 0.4 | Early and late deaths (mean% of implants ± SEM) [3, 20]: 60.3 ± 14.2^^ % of implants | Early deaths (mean% of implants ± SEM) [3, 20]: 28.8 ± 12.5^@ % of implants | Implant efficiency (mean% ± SEM) [3, 20]: 88.0 ± 3.6% | Late deaths (mean% of implants ± SEM) [3, 20]: 31.6 ± 13.1 % of implants | No. fetuses alive (mean ± SEM) [3, 20]: 5.5 ± 2.0 | No. implants (mean ± SEM) [3, 20]: 13.3 ± 0.6 | Percent alive both genders (mean% ± SEM) [3, 20]: 39.7 ± 14.2% | Percent live females (mean% ± SEM) [3, 20]: 40.7 ± 3.8% | Average crown rump length (mean cm ± SEM) [4]: 3.62 ± 0.23^^ cm | Average fetal body weight (g ± SEM) [4]: 2.85 ± 0.48^^ g | Litter size (mean ± SEM) [4]: 5.5 ± 2.0^^ | Number of rats with non-pigmented pyramidal uroliths adjacent to the papilla ([5]; 1000 mg/kg BW/day): 4 | Treated rats that developed renal crystals (percent) ([5]; pregnant and non-pregnant combined, MEL n = 24, CYA n = 22, wet-mount): 96% | Number of treated rats that developed renal crystals ([5]; pregnant and non-pregnant combined, MEL of 24, CYA of 22, wet-mount): 23 | Effect on uric acid serum levels versus control rats ([6]; 1000 mg/kg BW/day): did not appear to have an effect | Blood urea nitrogen (mean ± SEM) [6, 18]: 62.45 ± 17.32^^ mg/dL | Creatinine (mean ± SEM) [6, 18]: 1.28 ± 0.27^^ mg/dL | Uric acid (mean ± SEM) [6, 18]: 4.18 ± 0.29 mg/dL | Mean creatinine of all treated rats ([6]; pregnant and non-pregnant pooled): 1.4 mg/dL | Mean BUN of all treated rats ([6]; pregnant and non-pregnant pooled, all but one had crystals): 69 mg/dL | BUN and creatinine levels, elevation over control and CYA group levels ([6]; pregnant and non-pregnant rats): 2–4 times | Blood urea nitrogen (mean ± SEM) [6, 19]: 78.25 ± 18.41^^ mg/dL | Creatinine (mean ± SEM) [6, 19]: 1.45 ± 0.22^^ mg/dL | Uric acid (mean ± SEM) [6, 19]: 3.45 ± 0.12 mg/dL | CYA concentration, Serum [7]: <LOD | CYA concentration, Amniotic Fluid [8]: <LOD | Stability of crystals to freeze–thaw cycles ([9]; frozen kidney tissue, CYA stable if held at −70 °C): able to withstand freeze–thaw cycles | Period over which crystals progressively dissolve in 100% ethanol ([9]; kidney wet-mount sections): 6 days | Time within which crystal presence was greatly reduced in formalin ([9]; kidney wet-mount sections): ≤ 2 h | Number of rats with epithelial necrosis in the bladder ([10]; MEL: pregnant rats, minimal to marked, CYA: 1 pregnant, 2 non-pregnant, mild): 3 | Rats with tubular dilation [10, 21]: 92% | Rats with tubular necrosis [10, 21]: 100% | Animals removed from the study early ([11]; non-pregnant rats (n = 11)): 1 | Maternal health during 10 day dosing period ([11]; pregnant and non-pregnant rats): lost condition | Animals removed from the study early ([11]; pregnant rats (n = 13)): 7 | Area under the curve (AUC) [12]: 1992 ng·h/mL | Half-life [12]: 1.92 h | Substrate for ABC transporter ABCB1 [13]: not a substrate | Substrate for ABC transporter ABCC2 [14]: not a substrate | Substrate for ABC transporter ABCG2 [15]: not a substrate | Detection of melamine in amniotic fluid ([16]; 40 mg/kg BW GD13 to GD20): did not detect | Detection of melamine in amniotic fluid ([16]; 400 mg/kg BW): detected | Amniotic fluid concentration as percent of maternal serum [16]: approximately 17% | Microscopically-observed pathology in the ovaries or uteri [17]: did not report any microscopically-observed pathology
